Screening data (PubChem)
F-actin modifier = modifiers of cytoskeleton assembly; inhibition, % at 2 µM; actives 0.18% (n = 91,000); HUVEC TNFa F-actin phalloidin imaging, high content;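 active = inhibition above the batch mean plus 3 SD and confirmed as a hit by visual image inspection, cut at about 30% in these data, passing the limit was not always enough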
Plk1 PBD FP = Plk1 (human) PBD binding inhibition; AID 693; actives 0.13% (n = 97,000); P53350; inhibition, %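 (tested at about 20 µM)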; Plk1 PBD phosphopeptide binding, fluorescence polarization; in the data active = inhibition above about 34%, passing the limit was not always enough
FAK blocker = blocks human focal adhesion kinase activity. inhibition, %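 (tested at 7 µM)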. actives 0.84% (n = 97,000). AID 727. Q05397. biochemical FAK kinase activity assay;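 also: 0% = DMSO and 100% = reference compound high control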
E-sel TNF inh = blocks E-selectin expression induced by TNF alpha; HUVEC TNFa-induced E-selectin immunofluorescence, high content; inhibition, % at 2 µM; actives 0.71% (n = 120,000);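 active = inhibition above the batch mean plus 3 SD, and confirmed as a hit on visual image review, cut at about 43% in these data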;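 also: 0% = TNF-stimulated DMSO wells and 100% = unstimulated control wells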
PLK1 inh = inhibitors of human PLK1 kinase; P53350; inhibition, % at 10 µM; recombinant PLK1 kinase, TR-FRET peptide phosphorylation; actives 0.53% (n = 97,000); AID 619;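 active = inhibition of 50% or more in the single-concentration screen; inactive = inhibition below 50%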;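 also: 0% = DMSO max control and 100% = H-89 dihydrochloride min control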
HIV Rev-RRE inh = inhibitors of HIV-1 Rev-RRE RNA interaction; P05866; Rev peptide-RRE RNA binding, FRET; inhibition, % at 8 µM; actives 0.79% (n = 97,000); AID 704;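 active = inhibition above the screen-wide mean plus 3 SD, cut at about 35% in these data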;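 also: 0% = median DMSO wells and 100% = median Neomycin B control wells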
Target sequence (P05866 whole entry, looked up): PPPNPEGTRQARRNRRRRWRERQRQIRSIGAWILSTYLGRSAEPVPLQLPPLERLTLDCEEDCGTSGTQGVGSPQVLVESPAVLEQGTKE
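assay system = Cy5-tagged RRE RNA duplex with fluorescein-tagged Rev peptide | incubation = 5 + 15 min at 25 °C | also added = labelled Rev peptide | measure = % inhibition of FRET ratio versus controls | benchmarks = DMSO wells as 0% and neomycin B wells as 100% inhibition | measured by = FRET fluorescence readout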
PLK1 inh conf = PLK1 (human) kinase inhibition, confirmed | shares compounds with PLK1 inh | recombinant PLK1 kinase, TR-FRET peptide phosphorylation | inhibition, % at 10 µM | actives 20% (n = 210) | AID 744;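 active = inhibition at or above 50% in each of two repeat confirmation tests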;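 also: 0% = DMSO max control and 100% = H-89 kinase-blocked min control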
Plk1 interf = interferes with the Plk1 assay readout, not true inhibition; shares compounds with PLK1 inh; AID 756; Plk1 TR-FRET assay interference, compound added post-reaction; inhibition (interference), % at 10 µM; 210 tested, under 10 active;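 active = both duplicate runs show 50% or greater inhibition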;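 also: 0% = DMSO max control and 100% = H-89 min control inhibited reaction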
PBD redox DR = counter-screen for Plk1 PBD inhibitors: redox cycling H2O2 generation; DTT; EC50, µM; AID 876; shares compounds with Plk1 PBD FP; 120 tested, under 10 active; call rule not given here
FAK inh confirm = FAK (human) inhibition confirmed; FAK kinase biochemical inhibition assay; inhibition, % at 7 µM; actives 28% (n = 750); shares compounds with FAK blocker
* hit, by the source's call; . = not tested or not shown. Most compounds without a hit are left out; they make up all but 2.2% or so of the library. Rule as the data show it, unless noted: active = inhibition above about 19%; inactive = the rest.

SMILES	F-actin modifier	Plk1 PBD FP	FAK blocker	E-sel TNF inh	PLK1 inh	HIV Rev-RRE inh	PLK1 inh conf	Plk1 interf	others
Cc1[nH]nc2c1C1(CCN(Cc3ccccc3)CC1)C(C#N)=C(N)O2	-13	0	2	-3	72*	26	70*	-47
O=[N+]([O-])c1ccc(-c2nc(-c3cccs3)c(-c3cccs3)[nH]2)cc1	-58	2	12	8	-29	12	.	.
N#C/C(=N\Nc1c(Cl)cccc1Cl)C(=O)NN	11	2	45*	2	79*	6	77*	-58	FAK inh confirm=33*
CC(C)N(Cc1cc2ccccc2[nH]c1=O)C(=O)c1cccnc1	17	35*	-1	.	-9	4	.	.	PBD redox DR=>50
CCOC(=O)C1=C(CSc2nc(CC)c(C)cc2C#N)OC(N)=C(C#N)C1c1ccccc1 (stereo unspecified)	-36	21	1	-12	-8	18	.	.
COCCNC(=O)c1cc2cc(Cl)cc(Cl)c2oc1=O	.	.	.	-40	.	.	.	.
Nc1nc2ccc([N+](=O)[O-])c(N)c2s1	-11	14	25*	1	76*	4	75*	-46	FAK inh confirm=6
Cc1ccc(Nc2ncnc3nc[nH]c23)cc1Cl	-9	-6	31*	19	76*	1	36	-56	FAK inh confirm=10
O=C(Nc1ccc(-c2cn3ccccc3n2)cc1)c1cccs1	.	.	.	-8	.	.	.	.
CCc1noc(C)c1C(=O)N1CCOCC1	0	41*	1	-10	-5	0	.	.	PBD redox DR=>50
Cc1cc(N)ccc1S(C)(=O)=O	6	-16	1	-30	-1	10	.	.
CCc1nc(Nc2ccc(N3CCN(C(C)=O)CC3)cc2)c2oc3ccccc3c2n1	6	7	15	7	-7	-2	.	.
COc1ccc(C(=O)Nc2cc(C(=O)c3ccccc3)c(C)oc2=O)cc1	-28	7	-2	.	8	-1	.	.
C=CCN(C(=O)CCC(=O)O)C1CC(=O)N(c2ccc(OC)cc2)C1=O (stereo unspecified)	4	-13	-2	-4	-14	2	.	.
COc1cccc(Nc2ncnc3nc[nH]c23)c1	-4	16	23*	.	84*	6	70*	-45	FAK inh confirm=5
CCn1c(SCC(N)=O)nnc1-c1ccc(S(=O)(=O)N2CCN(C)CC2)cc1	0	44*	-3	-19	-11	3	.	.	PBD redox DR=>50
Cn1c(=O)c2c(ncn2CCCc2ccccc2)n(C)c1=O	23	51*	3	0	-11	4	.	.	PBD redox DR=>50
O=C1CC2c3ccccc3C1C1C(=O)N(Cc3ccccc3)C(=O)C21 (stereo unspecified)	.	.	.	-21	.	.	.	.
CCOc1ccccc1NC(=O)NC(=O)N(C)S(=O)(=O)c1ccc(C)cc1	.	.	.	-23	.	.	.	.
CC(=O)C1=C(C)NC(SCc2ccc(C#N)cc2)=C(C#N)C1c1ccco1 (stereo unspecified)	.	.	.	36	.	.	.	.
CCOC(=O)N1CCN(C(=O)CS(=O)Cc2nc(-c3cccc(C)c3)oc2C)CC1 (stereo unspecified)	.	-11	-3	.	75*	3	-8	-48
Cc1ccc(/C=C2/CCc3c([nH]c4ccccc34)C2=O)cc1	18	13	5	11	-2	7	.	.
Cc1cc(NC(=O)CCN2C(=O)/C(=C/c3ccccc3Cl)SC2=S)no1	.	.	.	-41	.	.	.	.
COc1ccc(C(=O)c2ccc(N3CCN(C(=O)c4ccc(F)cc4)CC3)c(F)c2)cc1Br	7	14	2	-13	-72	0	.	.
Clc1cccc(/C(Cc2nc3ccccc3[nH]2)=N\Nc2ccccc2)c1	.	.	.	16	.	.	.	.
COCCn1c(SC)nnc1-c1c[nH]c2ccccc12	.	-16	-5	.	73*	6	-11	-58
c1coc(-c2nc(-c3ccco3)c(-c3ccco3)nc2-c2ccco2)c1	1	-14	99*	.	93*	-150	-3	-53	FAK inh confirm=3
CCCc1cc(C(N)=O)c(NC(=O)c2ccco2)s1	15	4	27*	-49	127*	7	-2	-51	FAK inh confirm=10
C#Cc1ccc(C(=O)Nc2ccc(N3CCC(C)CC3)c(C(N)=O)c2)cc1	.	.	.	49	.	.	.	.
